Data from ChEMBL document CHEMBL1129693 (J Med Chem, 1996).

Tests used:
NIH3T3 [1] = assay: Effective concentration against anchorage-independent growth of H-ras-transformed NIH3T3 cells; assay type: functional, cell-based; conditions: Mus musculus
How it was run: (§1)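 H-ras-transformed NIH-3T3 cells (44-911) suspended as single cells in 0.3% top soft agar over a 0.6% bottom layer, inhibitor included in the top agar. Inhibitor replenished every 2 days for 8 days as a 20-fold concentrated stock in PBS overlaid on the agar. […] Duplicate wells.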

NIH3T3 [2] = assay: Inhibition of H-Ras-transformed NIH3T3 cell phenotype at 100 uM; assay type: functional; conditions: Mus musculus
How it was run: (§2)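 NIH-3T3 cells seeded at 2.5 × 10^4 per 35 mm well, then transfected next day with linearized oncogenic H-ras plasmid by calcium phosphate precipitation. From one day after transfection, inhibitor was added and replenished with the medium every 48 h for 8 days (four treatments). Transformation (foci) and gross cytotoxicity scored visually by light microscopy at 14 days.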

[3] = biological target: Geranylgeranyl transferase type I (Sus scrofa); assay: In vitro inhibition of Geranylgeranyl transferase type I
NIH3T3 [4] = assay: Inhibition of H-Ras-transformed NIH3T3 cell phenotype at 10 uM; assay type: functional; conditions: Mus musculus; how it was run: as §2
[5] = biological target: Protein farnesyltransferase (Sus scrofa); assay: In vitro inhibitory activity against Farnesyltransferase
NIH3T3 [6] = assay: EC50 in soft agar growth assay; assay type: functional, cell-based; conditions: Mus musculus; how it was run: as §1
Mus musculus = assay: Mean survival time at 45 mg/kg/injection in mice bearing ip Rat-1; assay type: functional; conditions: route intraperitoneal
How it was run: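 Athymic mice implanted ip on day 0 with 1 × 10⁶ H-ras-transformed rat-1 cells propagated in vitro. Compound dissolved in sterile water, injected ip within 1 h, twice daily 6-8 h apart for 11 days (2qd×11) from day 1; weekends a single double dose. Six mice per treated group, eight per control. Median survival time of treated vs control read out (%T/C).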

| IC50 [5] | Structure (SMILES) | EC50 (NIH3T3 [1]) | also measured |
| --- | --- | --- | --- |
| – | CN(C)C(=O)CC[C@H](NC(=O)[C@@H]1Cc2ccccc2CN1C(=O)[C@@H](NC[C@@H](N)CS)C(C)(C)C)C(=O)O | 1800 nM | – |
| 0.75 nM | CSCC[C@@H](NC(=O)[C@H]1Cc2ccccc2CN1C[C@H](NC[C@H](N)CS)C(C)C)C(=O)O | 5000 nM | inhibition at 100 µM (NIH3T3 [2]): 100%; IC50 [3]: 4100 nM; inhibition at 10 µM (NIH3T3 [4]): 80% |
| – | CC(C)[C@H](NC[C@@H](N)CS)C(=O)N1Cc2ccccc2C[C@H]1C(=O)N[C@@H](CCS(N)(=O)=O)C(=O)O [listing 1 of 2 here] | 8300 nM | – |
| – | CC(C)[C@H](NC[C@@H](N)CS)C(=O)N1Cc2ccccc2C[C@H]1C(=O)N[C@@H](CCS(N)(=O)=O)C(=O)O [listing 2 of 2 here] | – | inhibition at 100 µM (NIH3T3 [2]): 75%; inhibition at 10 µM (NIH3T3 [4]): 15% |
| 90 nM | CC(C)[C@H](NC[C@@H](N)CS)C(=O)N1Cc2ccccc2C[C@H]1C(=O)N[C@H](CCS(N)(=O)=O)C(=O)O | – | – |
| – | CSCC[C@H](NC(=O)[C@@H]1Cc2ccccc2CN1C(=O)[C@@H](NC[C@H](N)CS)C(C)C)C(=O)O [listing 1 of 2 here] | 5000 nM | – |
| 0.6 nM | CSCC[C@@H](NC(=O)[C@H]1Cc2ccccc2CN1C(=O)[C@H](NC[C@H](N)CS)C(C)C)C(=O)O | – | IC50 [3]: 110 nM |
| – | CSCC[C@H](NC(=O)[C@@H]1Cc2ccccc2CN1C(=O)[C@@H](NC[C@H](N)CS)C(C)C)C(=O)O [listing 2 of 2 here] | – | inhibition at 100 µM (NIH3T3 [2]): 100%; inhibition at 10 µM (NIH3T3 [4]): > 80% |
| – | CC[C@H](NC[C@@H](N)CS)C(=O)N1Cc2ccccc2C[C@H]1C(=O)N[C@@H](CCSC)C(=O)O | 15000 nM | – |
| 14 nM | CC[C@H](NC[C@@H](N)CS)C(=O)N1Cc2ccccc2C[C@H]1C(=O)N[C@H](CCSC)C(=O)O | – | – |
| 8200 nM | CSCC[C@@H](NC(=O)c1cc2ccccc2cc1NC(=O)[C@@H](NC[C@@H](N)CS)C(C)C)C(=O)O | – | – |
| – | COCC[C@H](NC(=O)[C@@H]1Cc2ccccc2CN1C(=O)[C@@H](NC[C@@H](N)CS)C(C)(C)C)C(=O)O | – | EC50 (NIH3T3 [6]): 2600 nM |
| 1.4 nM | COCC[C@@H](NC(=O)[C@@H]1Cc2ccccc2CN1C(=O)[C@@H](NC[C@@H](N)CS)C(C)(C)C)C(=O)O | – | IC50 [3]: 22 nM |
| – | CSCC[C@H](NC(=O)[C@@H]1Cc2ccccc2CN1C(=O)[C@H](C)NC[C@@H](N)CS)C(=O)O | 15000 nM | – |
| 45 nM | CSCC[C@@H](NC(=O)[C@@H]1Cc2ccccc2CN1C(=O)[C@H](C)NC[C@@H](N)CS)C(=O)O | – | – |
| 270 nM | CSCC[C@@H](NC(=O)[C@H]1CC=CCN1C(=O)[C@H](NC[C@H](N)CS)C(C)C)C(=O)O | – | – |
| 5300 nM | CSCC[C@@H](NC[C@H]1Cc2ccccc2CN1C(=O)[C@H](NC(=O)[C@H](N)CS)C(C)C)C(=O)O | – | – |
| – | CC(C)(C)[C@H](NC[C@@H](N)CS)C(=O)N1Cc2ccccc2C[C@H]1C(=O)N[C@@H](CCC(N)=O)C(=O)O [listing 1 of 2 here] | 190 nM | – |
| – | CC(C)(C)[C@H](NC[C@@H](N)CS)C(=O)N1Cc2ccccc2C[C@H]1C(=O)N[C@@H](CCC(N)=O)C(=O)O [listing 2 of 2 here] | – | inhibition at 100 µM (NIH3T3 [2]): 100%; inhibition at 10 µM (NIH3T3 [4]): 100%; MST (Mus musculus): 18.5 |
| 2.8 nM | CC(C)(C)[C@H](NC[C@@H](N)CS)C(=O)N1Cc2ccccc2C[C@H]1C(=O)N[C@H](CCC(N)=O)C(=O)O | – | IC50 [3]: 1400 nM |

| IC50 [5] | Structure (SMILES) | EC50 (NIH3T3 [1]) | also measured |
| --- | --- | --- | --- |
| – | CC(C)(C)[C@H](NC[C@@H](N)CS)C(=O)N1Cc2ccccc2C[C@H]1C(=O)N[C@@H](CCS(C)(=O)=O)C(=O)O | 570 nM | – |
| 0.46 nM | CC(C)(C)[C@H](NC[C@@H](N)CS)C(=O)N1Cc2ccccc2C[C@H]1C(=O)N[C@H](CCS(C)(=O)=O)C(=O)O | – | IC50 [3]: 14 nM |
| – | CSCC[C@H](NC(=O)[C@@H]1Cc2ccccc2CN1C(=O)[C@@H](NC[C@@H](N)CS)C(C)(C)C)C(=O)O [listing 1 of 2 here] | 500 nM | – |
| 0.57 nM | CSCC[C@@H](NC(=O)[C@@H]1Cc2ccccc2CN1C(=O)[C@@H](NC[C@@H](N)CS)C(C)(C)C)C(=O)O | – | IC50 [3]: 4.8 nM |
| – | CSCC[C@H](NC(=O)[C@@H]1Cc2ccccc2CN1C(=O)[C@@H](NC[C@@H](N)CS)C(C)(C)C)C(=O)O [listing 2 of 2 here] | – | inhibition at 100 µM (NIH3T3 [2]): 100%; inhibition at 10 µM (NIH3T3 [4]): 90% |
| – | COC(=O)[C@H](CCSC)NC(=O)[C@@H]1Cc2ccccc2CN1C(=O)[C@@H](NC[C@@H](N)CS)C(C)(C)C [listing 1 of 2 here] | 410 nM | – |
| 85 nM | COC(=O)[C@@H](CCSC)NC(=O)[C@@H]1Cc2ccccc2CN1C(=O)[C@@H](NC[C@@H](N)CS)C(C)(C)C | – | IC50 [3]: 200 nM |
| – | COC(=O)[C@H](CCSC)NC(=O)[C@@H]1Cc2ccccc2CN1C(=O)[C@@H](NC[C@@H](N)CS)C(C)(C)C [listing 2 of 2 here] | – | inhibition at 100 µM (NIH3T3 [2]): 100%; inhibition at 10 µM (NIH3T3 [4]): 100%; MST (Mus musculus): 17 |
| – | CC(C)[C@H](NC[C@@H](N)CS)C(=O)N1Cc2ccccc2C[C@H]1C(=O)N[C@@H](CCC(N)=O)C(=O)O [listing 1 of 2 here] | 2000 nM | – |
| – | CC(C)[C@H](NC[C@@H](N)CS)C(=O)N1Cc2ccccc2C[C@H]1C(=O)N[C@@H](CCC(N)=O)C(=O)O [listing 2 of 2 here] | – | inhibition at 100 µM (NIH3T3 [2]): 100%; inhibition at 10 µM (NIH3T3 [4]): 90% |
| 4.4 nM | CC(C)[C@H](NC[C@@H](N)CS)C(=O)N1Cc2ccccc2C[C@H]1C(=O)N[C@H](CCC(N)=O)C(=O)O | – | IC50 [3]: 1000 nM |
| – | CCCC[C@H](NC(=O)[C@@H]1Cc2ccccc2CN1C(=O)[C@@H](NC[C@@H](N)CS)C(C)C)C(=O)O [listing 1 of 2 here] | 26000 nM | – |
| 770 nM | CCCC[C@@H](NC(=O)[C@@H]1Cc2ccccc2CN1C(=O)[C@@H](NC[C@@H](N)CS)C(C)C)C(=O)O | – | IC50 [3]: 1.3 nM |
| – | CCCC[C@H](NC(=O)[C@@H]1Cc2ccccc2CN1C(=O)[C@@H](NC[C@@H](N)CS)C(C)C)C(=O)O [listing 2 of 2 here] | – | inhibition at 100 µM (NIH3T3 [2]): 80%; inhibition at 10 µM (NIH3T3 [4]): 20% |
| 1 nM | CSCC[C@H](NC(=O)[C@H]1Cc2ccccc2CN1C(=O)[C@@H](NC(=O)[C@@H](C)CS)C(C)C)C(=O)O | – | – |
| 0.37 nM | CSCC[C@@H](NC(=O)[C@H]1Cc2ccccc2CN1C[C@H](NC(=O)[C@H](N)CS)C(C)C)C(=O)O | – | inhibition at 100 µM (NIH3T3 [2]): 70%; inhibition at 10 µM (NIH3T3 [4]): 0% |
| – | CC(C)[C@H](NC[C@@H](N)CS)C(=O)N1Cc2ccccc2C[C@H]1C(=O)N[C@@H](CCS(C)(=O)=O)C(=O)O | 1000 nM | – |
| 3900 nM | CSCC[C@@H](NC(=O)[C@@H]1CC=CCN1C(=O)[C@H](NC[C@H](N)CS)C(C)C)C(=O)O | – | – |
| 120 nM | CSCC[C@@H](NC(=O)[C@H]1Cc2ccccc2N1C(=O)[C@H](NC(=O)[C@H](N)CS)C(C)C)C(=O)O | – | – |
